What was measured:
[1] = biological target: T1, C-X-C chemokine receptor type 3 (Homo sapiens) (UniProt P49682); experiment: Displacement of [125I]-CXCL10 from human recombinant CXCR3 transfected in Flp-In-CHO cell membranes at 10 uM after 60 mins by gamma counting method relative to control
T1 sequence (whole entry): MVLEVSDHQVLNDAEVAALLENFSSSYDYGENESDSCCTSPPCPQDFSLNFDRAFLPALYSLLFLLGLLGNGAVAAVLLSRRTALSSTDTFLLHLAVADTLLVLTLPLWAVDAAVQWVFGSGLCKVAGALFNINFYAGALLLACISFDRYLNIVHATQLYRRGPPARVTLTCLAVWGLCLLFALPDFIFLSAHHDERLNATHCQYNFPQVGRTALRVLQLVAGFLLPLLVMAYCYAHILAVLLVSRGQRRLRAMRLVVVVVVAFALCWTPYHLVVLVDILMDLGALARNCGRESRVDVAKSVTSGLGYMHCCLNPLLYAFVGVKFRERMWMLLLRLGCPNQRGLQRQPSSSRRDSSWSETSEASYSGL

[2] = Absolute oral bioavailability in Balb/c mouse at 10 mg/kg; format: ADME, organism-based; conditions: in vivo
Method in brief: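 Male Balb/c mice dosed once orally at 10 mg/kg and once intravenously at 3 mg/kg. Either 4 animals per route were profiled individually, or sparse sampling used 24 mice with 3 per time point for mean profiles. Absolute oral bioavailability was derived from the two routes.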

[3] = Apparent permeability across human Caco2 cells after 2 hrs by LC-MS method; format: ADME, cell-based; conditions: Caco-2
Method in brief: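 Caco-2 monolayers checked for integrity, then dosed alongside high- and low-permeability controls. Apical and basal samples taken at 2 h. Four transport conditions: A-B at pH 6.5/7.4 (0% or 0.5% BSA apical, 5% BSA basal), and A-B and B-A at pH 7.4/7.4 (0.5% BSA both sides). Compound quantified by LC/MS. Rapid transport defined as Papp >20 nm/s.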

[4] = biological target: Mu-type opioid receptor (Homo sapiens) (UniProt P35372); experiment: Displacement of [3H]DAMGO from recombinant human mu opioid receptor expressed in HEK293 cells at 10 uM after 60 mins by scintillation counting method relative to control; format: cell-based
Sequence of Mu-type opioid receptor (Homo sapiens) (P35372 whole entry): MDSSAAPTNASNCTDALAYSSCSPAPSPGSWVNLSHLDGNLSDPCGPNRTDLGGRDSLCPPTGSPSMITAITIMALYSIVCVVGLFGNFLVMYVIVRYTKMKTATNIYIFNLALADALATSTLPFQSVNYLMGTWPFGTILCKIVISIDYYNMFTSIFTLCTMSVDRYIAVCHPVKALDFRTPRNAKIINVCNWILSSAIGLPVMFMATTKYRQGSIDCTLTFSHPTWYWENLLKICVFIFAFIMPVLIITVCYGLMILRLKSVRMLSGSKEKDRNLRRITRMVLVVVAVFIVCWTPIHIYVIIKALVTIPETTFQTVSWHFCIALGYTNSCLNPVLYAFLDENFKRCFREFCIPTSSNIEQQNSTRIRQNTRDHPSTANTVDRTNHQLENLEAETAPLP

[5] = biological target: T2, Muscarinic acetylcholine receptor M2 (Homo sapiens) (UniProt P08172); experiment: Displacement of [3H]AF-DX384 from recombinant human muscarinic M2 receptor expressed in CHO cells at 10 uM after 60 mins by scintillation counting method relative to control; format: cell-based
T2 sequence (whole entry): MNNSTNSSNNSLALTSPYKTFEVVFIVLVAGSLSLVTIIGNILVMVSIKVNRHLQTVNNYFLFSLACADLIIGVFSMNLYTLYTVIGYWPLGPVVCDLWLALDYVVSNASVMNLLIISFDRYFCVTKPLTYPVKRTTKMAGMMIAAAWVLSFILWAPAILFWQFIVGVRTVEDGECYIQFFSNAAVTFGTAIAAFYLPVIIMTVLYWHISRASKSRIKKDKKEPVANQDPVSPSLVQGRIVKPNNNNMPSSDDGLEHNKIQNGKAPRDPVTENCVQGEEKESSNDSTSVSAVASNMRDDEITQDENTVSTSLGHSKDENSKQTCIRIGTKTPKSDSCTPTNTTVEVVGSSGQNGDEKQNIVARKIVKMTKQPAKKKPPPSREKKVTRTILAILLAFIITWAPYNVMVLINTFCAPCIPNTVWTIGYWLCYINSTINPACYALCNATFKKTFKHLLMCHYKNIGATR

[6] = biological target: T3, Muscarinic acetylcholine receptor M1 (Homo sapiens) (UniProt P11229); experiment: Displacement of [3H]pirenzepine from recombinant human muscarinic M1 receptor expressed in CHO cells at 10 uM after 60 mins by scintillation counting method relative to control; format: cell-based
T3 sequence (whole entry): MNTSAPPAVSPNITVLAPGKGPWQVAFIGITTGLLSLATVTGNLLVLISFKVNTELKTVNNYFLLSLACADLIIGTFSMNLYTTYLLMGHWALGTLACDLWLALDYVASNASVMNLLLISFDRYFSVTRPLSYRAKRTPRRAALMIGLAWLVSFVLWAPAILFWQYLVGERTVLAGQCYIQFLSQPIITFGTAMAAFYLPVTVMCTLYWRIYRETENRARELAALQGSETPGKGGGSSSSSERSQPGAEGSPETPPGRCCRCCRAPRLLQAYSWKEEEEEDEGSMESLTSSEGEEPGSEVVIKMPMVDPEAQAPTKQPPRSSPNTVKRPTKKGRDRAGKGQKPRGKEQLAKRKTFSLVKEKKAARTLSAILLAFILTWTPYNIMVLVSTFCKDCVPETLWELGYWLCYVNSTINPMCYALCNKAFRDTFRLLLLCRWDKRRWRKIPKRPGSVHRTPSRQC

[7] = Metabolic stability in human liver microsomes assessed as parent compound remaining in presence of NADPH by LC-MS/MS method; format: ADME
Method in brief: (§1)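 Compound incubated with liver microsomes (human or mouse) plus NADPH at 37 °C. Loss of parent was followed by LC-MS-MS and reported as percent. Stability bands: low <40%, medium 40–60%, high >60%.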

[8] = Metabolic stability in mouse liver microsomes assessed as parent compound remaining in presence of NADPH by LC-MS/MS method; format: ADME; method in brief: as §1
[9] = Intrinsic clearance in human hepatocytes assessed per 10^6 cells at 5 uM; format: ADME, cell-based, Hepatocyte
[10] = biological target: T4, Alpha-1A adrenergic receptor (Homo sapiens) (UniProt P35348); experiment: Displacement of [3H]prazosin from recombinant human alpha 1A adrenergic receptor expressed in CHO cells at 10 uM after 60 mins by scintillation counting method relative to control; format: cell-based
T4 sequence (whole entry): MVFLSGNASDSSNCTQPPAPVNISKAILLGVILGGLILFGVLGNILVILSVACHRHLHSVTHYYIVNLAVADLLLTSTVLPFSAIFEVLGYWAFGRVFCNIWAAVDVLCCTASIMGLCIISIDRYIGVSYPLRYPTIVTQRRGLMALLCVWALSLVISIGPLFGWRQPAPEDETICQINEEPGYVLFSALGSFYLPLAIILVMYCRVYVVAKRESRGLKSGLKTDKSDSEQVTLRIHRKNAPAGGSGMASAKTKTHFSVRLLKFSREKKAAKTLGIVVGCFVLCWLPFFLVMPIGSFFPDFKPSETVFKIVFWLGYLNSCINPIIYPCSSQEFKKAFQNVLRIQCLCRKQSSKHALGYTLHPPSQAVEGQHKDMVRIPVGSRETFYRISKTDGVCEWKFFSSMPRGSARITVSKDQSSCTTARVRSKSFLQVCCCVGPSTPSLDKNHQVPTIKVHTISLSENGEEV

[11] = biological target: Histamine H1 receptor (Homo sapiens) (UniProt P35367); experiment: Displacement of [3H]pyrilamine from recombinant human histamine H1 receptor expressed in HEK293 cells at 10 uM after 60 mins by scintillation counting method relative to control; format: cell-based
Sequence of Histamine H1 receptor (Homo sapiens) (P35367 whole entry): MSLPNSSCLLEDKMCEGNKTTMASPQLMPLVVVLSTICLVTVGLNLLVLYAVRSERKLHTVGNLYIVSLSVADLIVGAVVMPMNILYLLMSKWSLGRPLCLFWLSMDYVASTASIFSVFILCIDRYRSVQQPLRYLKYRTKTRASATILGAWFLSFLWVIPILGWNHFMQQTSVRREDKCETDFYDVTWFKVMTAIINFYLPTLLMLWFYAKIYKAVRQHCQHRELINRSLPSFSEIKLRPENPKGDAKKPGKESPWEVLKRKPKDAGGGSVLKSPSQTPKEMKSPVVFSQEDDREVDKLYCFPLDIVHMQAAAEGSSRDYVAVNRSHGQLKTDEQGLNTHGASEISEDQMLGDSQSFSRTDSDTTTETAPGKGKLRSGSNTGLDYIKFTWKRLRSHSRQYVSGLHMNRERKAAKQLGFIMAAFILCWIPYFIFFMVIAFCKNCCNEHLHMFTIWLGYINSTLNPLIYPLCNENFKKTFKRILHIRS

[12] = biological target: T5, Alpha-2A adrenergic receptor (Homo sapiens) (UniProt P08913); experiment: Displacement of [3H]RX 821002 from recombinant human alpha 2A adrenergic receptor expressed in CHO cells at 10 uM after 60 mins by scintillation counting method relative to control; format: cell-based
T5 sequence (whole entry): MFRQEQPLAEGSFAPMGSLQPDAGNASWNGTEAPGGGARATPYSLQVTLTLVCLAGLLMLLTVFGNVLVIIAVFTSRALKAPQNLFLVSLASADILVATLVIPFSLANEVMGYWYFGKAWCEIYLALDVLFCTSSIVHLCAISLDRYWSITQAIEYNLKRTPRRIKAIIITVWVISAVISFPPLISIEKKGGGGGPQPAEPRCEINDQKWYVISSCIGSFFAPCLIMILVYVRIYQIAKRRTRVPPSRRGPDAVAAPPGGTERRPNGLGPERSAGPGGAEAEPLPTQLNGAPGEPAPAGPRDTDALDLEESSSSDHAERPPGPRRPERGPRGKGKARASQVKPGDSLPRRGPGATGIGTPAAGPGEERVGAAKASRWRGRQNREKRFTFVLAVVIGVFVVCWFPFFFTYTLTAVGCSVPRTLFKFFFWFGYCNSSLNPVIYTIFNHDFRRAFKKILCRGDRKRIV

[13] = biological target: T6, C-X-C chemokine receptor type 3 (Homo sapiens, UniProt P49682); experiment: Antagonist activity at human Galphai4qi4-coupled CXCR3A expressed in engineered CHO cells assessed as inhibition of IP-10-induced calcium mobilization by FLIPR assay; format: functional, cell-based
T6 sequence (P49682 whole entry): T1 sequence (whole entry)

[14] = biological target: T6, C-X-C chemokine receptor type 3; experiment: Displacement of [125I]-CXCL10 from human recombinant CXCR3 transfected in Flp-In-CHO cell membranes after 60 mins by gamma counting method
[15] = Chemical stability of the compound in 1:1 acetonitrile-water at pH 6.5 after 48 hrs by LC-MS method; format: physicochemical; conditions: buffer, pH 6.5, 48 h

| SMILES | inhibition [1] [%] | bioavailability [2] [%] | Papp at 2 h [3] [×10⁻⁶ cm/s] | inhibition [4] [%] | inhibition [5] [%] | Stability [7] [%] | Stability [8] [%] | CLH [9] [mL/h] | inhibition [10] [%] | further results |
| --- | --- | --- | --- | --- | --- | --- | --- | --- | --- | --- |
| COc1cc(CN(C)C(C)c2ccc3c(c2)CCO3)cc(OCCN2C(=O)CCC2=O)c1 (stereo not given) | 4 | – | – | – | – | – | – | – | – | – |
| Cc1cc(CN(C[C@H]2CC[C@H](C(=O)O)CC2)[C@H]2CCc3cc(Cl)ccc32)ccc1OCCN1C(=O)CCC1=O | – | 69 | 8.12 | 87 | 92 | 78 | 91 | 0.09 | – | inhibition [6]: 82% |
| COc1cc(CN(C)C(C)c2ccc3c(c2)CCO3)ccc1OCN1C(=O)CCC1=O (stereo not given) | 8 | – | – | – | – | – | – | – | – | – |
| CCc1cc(CN(C[C@H]2CC[C@H](C(=O)O)CC2)[C@H]2CCc3cc(Cl)ccc32)ccc1OCCN1C(=O)CCC1=O | – | – | 8.02 | – | 37 | 94 | 96 | 0.069 | – | – |
| CC(c1ccc2c(c1)CCO2)N(C)Cc1ccc2c(c1)OC[C@H](CN1C(=O)CCC1=O)O2 (stereo not given in full) | 36 | – | – | – | – | – | – | – | – | – |
| COc1cc(CN(C[C@H]2CC[C@H](C(=O)O)CC2)[C@H]2CCc3cc(Cl)ccc32)ccc1OCCN1C(=O)CCC1=O | – | 24 | 7.52 | 43 | – | 70 | 79 | 0.112 | 25 | – |
| CC(c1ccc2c(c1)CCO2)N(C)Cc1ccc2c(c1)OCCN2CCN1C(=O)CCC1=O (stereo not given) | 7 | – | – | – | – | – | – | – | – | – |
| Cc1cc(CN(C[C@H]2CC[C@H](C(=O)O)CC2)[C@@H](C)c2ccc(Cl)cc2)ccc1OCCN1C(=O)CCC1=O | – | 93.5 | 19.5 | – | 97 | 73 | 87 | 0.138 | 71 | – |
| COc1cc(CN(C)C(C)c2ccc3c(c2)CCO3)ccc1OCCN1C(=O)CCC1=O (stereo not given) | – | – | 5.62 | > 65 | > 65 | 53 | 52 | – | > 65 | inhibition [11]: > 65%; inhibition [12]: > 65%; IC50 [13]: 74 nM; IC50 [14]: 403 nM |
| COc1cc(CN(C[C@H]2CC[C@H](C(=O)O)CC2)C(C)c2ccc3c(c2)CCO3)ccc1OCCN1C(=O)COC1=O (stereo not given in full) | – | – | 1.16 | – | – | 88 | 93 | – | – | Stability [15]: Unstable |

Source: ChEMBL document CHEMBL3864163, “I. Discovery of a novel series of CXCR3 antagonists. Multiparametric optimization of N,N-disubstituted benzylamines” (Bioorg Med Chem Lett, 2016)
